4 compounds from ChEMBL document CHEMBL4834438, “Synthesis and Biological Activity of Triterpene-Coumarin Conjugates” (J Nat Prod, 2021) can be followed below.

Each structure is given as a SMILES string. Activity calls are given as the source filed them. The calls are words filed in the database; no cut-off is given here.

The test system of experiment [1] is B16-F10. The experiment can be described thus: Induction of apoptosis in mouse B16-F10 cells assessed as total apoptosis at IC50 concentrations measured after 72 hrs by Annexin V-FITC/Propidium iodide staining based FACS cytometry analysis. In kind it is functional. In a few lines: (§1)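 Seeding in 24-well plates was 5 × 10^4 B16–F10, 6 × 10^4 HT29 or 15 × 10^4 Hep G2 per well, followed by 24 h growth. Cells were treated in triplicate for 72 h at the respective IC50. Harvested cells went into HEPES binding buffer (pH 7.4, 140 mM NaCl, 2.5 mM CaCl2), with Annexin V-FITC added for 15 min at room temperature in the dark, then PI just before FACScan. About 10 × 10^3 cells were counted per sample. Results are mean ± SEM, relative to untreated control.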

The test system of experiment [2] is HepG2. The experiment can be described thus: Induction of apoptosis in human HepG2 cells assessed as total apoptosis at IC50 concentrations measured after 72 hrs by Annexin V-FITC/Propidium iodide staining based FACS cytometry analysis. In kind it is functional. The method, boiled down:
as §1

The subject of experiment [3] is B16-F10. In words: Cell cycle arrest in mouse B16-F10 cells assessed as decrease in cells accumulation in S phase at IC50 concentrations measured after 72 hrs by Propidium iodide staining based FACS cytometry analysis. The experiment is classed as functional. Also on record: scale not given: the % may be the effect or the level left. The method, boiled down: (§2)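 Cells were seeded in 24-well plates (5 × 10^4 B16–F10 or 6 × 10^4 HT29 per well) and grown 24 h in DMEM with 10% FCS and 2 mM glutamine at 37 °C, 5% CO2. They were then exposed 72 h at the cancer-line IC50, washed in PBS, trypsinized and taken up in TBS, then in Vindelov buffer (RNase, PI, pH 8). Cells were kept on ice and given extra PI before reading. About 10 × 10^3 cells were read per run by FACS at 488 nm. Three experiments, two replicates each, reported as mean ± SEM.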

In experiment [4] the test system is HT-29. In words: Cell cycle arrest in human HT-29 cells assessed as decrease in cells accumulation in S phase at IC50 concentrations measured after 72 hrs by Propidium iodide staining based FACS cytometry analysis. The experiment is classed as functional. Also on record: scale not given: the % may be the effect or the level left. In a few lines:
as §2

The subject of experiment [5] is B16-F10. In words: Induction of mitochondrial membrane potential loss in mouse B16-F10 cells assessed as fluorescence intensity at IC50 concentration measured after 72 hrs by rhodamine 123 staining based FACScan flow cytometry. In kind it is functional, cell-based. In a few lines:
(§3)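 The medium was then renewed with dihydrorhodamine, which oxidizes to Rh123, for 1 h at 37 °C in 5% CO2. Cells were washed and resuspended in PBS, and fluorescence was read by FACScan (excitation 500, emission 536 nm). Three experiments, two replicates each, reported as mean ± SEM.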

Experiment [6] has as its system HT-29. The experiment can be described thus: Induction of mitochondrial membrane potential loss in human HT-29 cells assessed as fluorescence intensity at IC50 concentration measured after 72 hrs by rhodamine 123 staining based FACScan flow cytometry. In kind it is functional, cell-based. In a few lines:
as §3
In general terms: A flow cytometer gives signals particle by particle.

In experiment [7] the test system is HepG2. The experiment can be described thus: Induction of mitochondrial membrane potential loss in human HepG2 cells assessed as fluorescence intensity at IC50 concentration measured after 72 hrs by rhodamine 123 staining based FACScan flow cytometry. In kind it is functional, cell-based. The method, boiled down:
as §3

For experiment [8], the system named is B16-F10. In words: Induction of apoptosis in mouse B16-F10 cells assessed as necrotic cells at IC50 concentrations measured after 72 hrs by Annexin V-FITC/Propidium iodide staining based FACS cytometry analysis. In kind it is functional. In a few lines:
as §1

In experiment [9] the test system is HT-29. In words: Induction of apoptosis in human HT-29 cells assessed as necrotic cells at IC50 concentrations measured after 72 hrs by Annexin V-FITC/Propidium iodide staining based FACS cytometry analysis. The experiment is classed as functional. The method, boiled down:
as §1

In experiment [10] the test system is HepG2. In words: Induction of apoptosis in human HepG2 cells assessed as necrotic cells at IC50 concentrations measured after 72 hrs by Annexin V-FITC/Propidium iodide staining based FACS cytometry analysis. In kind it is functional. The method, boiled down: as §1
The test system of experiment [11] is B16-F10. The experiment can be described thus: Cell cycle arrest in mouse B16-F10 cells assessed as increase in cells accumulation in G0/G1 phase at IC50 concentrations measured after 72 hrs by Propidium iodide staining based FACS cytometry analysis. The experiment is classed as functional. In a few lines: as §2
Experiment [12] relates to HT-29. In words: Cell cycle arrest in human HT-29 cells assessed as increase in cells accumulation in G0/G1 phase at IC50 concentrations measured after 72 hrs by Propidium iodide staining based FACS cytometry analysis. The experiment is classed as functional. In a few lines:
as §2

In experiment [13] the test system is HT-29. The experiment can be described thus: Induction of apoptosis in human HT-29 cells assessed as total apoptosis at IC50 concentrations measured after 72 hrs by Annexin V-FITC/Propidium iodide staining based FACS cytometry analysis. In kind it is functional. The method, boiled down: as §1

`CC1(C)CC[C@]2(C(=O)NCCCNC(=O)Cc3cc(=O)oc4cc(O)ccc34)CC[C@]3(C)C(=CC[C@@H]4[C@@]5(C)C[C@@H](O)[C@H](O)C(C)(C)[C@@H]5CC[C@]43C)[C@@H]2C1`: the Activity was 85% with B16-F10 [1]; 40% in the experiment on HepG2 [2]; 10% with B16-F10 [3]; 10% in the experiment with HT-29 [4]; 5% with B16-F10 [8]; 5% in the experiment with HT-29 [9]. For the same compound, the Activity in the experiment on HepG2 [10] is listed as 5%. The result in the experiment with B16-F10 [5] and in the experiment with HT-29 [6] was inactive. Moreover, in the experiment on HepG2 [7], the outcome was Active.

On to `CC1(C)CC[C@]2(C(=O)NCCCNC(=O)c3cc4ccccc4oc3=O)CC[C@]3(C)C(=CC[C@@H]4[C@@]5(C)C[C@@H](O)[C@H](O)C(C)(C)[C@@H]5CC[C@]43C)[C@@H]2C1`, for which the outcome in the experiment with B16-F10 [11], in the experiment with HT-29 [12], with B16-F10 [5] and in the experiment with HT-29 [6] was inactive. Also, the Activity is given as 10% with B16-F10 [3]; 10% with HT-29 [4]; 5% in the experiment on B16-F10 [8]; 5% with HT-29 [9]; 5% in the experiment with HepG2 [10]. Moreover, the outcome with HepG2 [7] was Active.

As for `CC1(C)CC[C@]2(C(=O)O)CC[C@]3(C)C(=CC[C@@H]4[C@@]5(C)C[C@@H](OC(=O)c6cc7ccccc7oc6=O)[C@H](OC(=O)c6cc7ccccc7oc6=O)C(C)(C)[C@@H]5CC[C@]43C)[C@@H]2C1`, the Activity in the experiment on HT-29 [13] amounted to 58%; in the experiment on HepG2 [2], 40%; in the experiment with B16-F10 [3] it was 10%; with HT-29 [4], 10%; in the experiment with B16-F10 [8] it was 5%; with HT-29 [9], 5%. Also, the Activity in the experiment with HepG2 [10] is on record as 5%. Moreover, the outcome in the experiment on B16-F10 [5] and with HT-29 [6] was inactive. For the same compound, the outcome with HepG2 [7] was Active.

Consider `CC1(C)CC[C@]2(C(=O)NCCCNC(=O)/C=C/c3ccc(O)cc3)CC[C@]3(C)C(=CC[C@@H]4[C@@]5(C)C[C@@H](O)[C@H](O)C(C)(C)[C@@H]5CC[C@]43C)[C@@H]2C1`, for which the Activity is 40% in the experiment on B16-F10 [1]; 40% with HT-29 [13]; 76% with HepG2 [2]; 10% in the experiment with B16-F10 [3]; 10% with HT-29 [4]; 5% with B16-F10 [8]. Also, the Activity in the experiment with HT-29 [9] and in the experiment on HepG2 [10] was 5% each time. The outcome with B16-F10 [5] and in the experiment with HT-29 [6] was inactive. The result with HepG2 [7] was Active.
